According to ChEMBL document CHEMBL1143812, “A novel bis-tetrahydrofuranylurethane-containing nonpeptidic protease inhibitor (PI), GRL-98065, is potent against multiple-PI-resistant human immunodeficiency virus in vitro” (Antimicrob Agents Chemother, 2007):

Assays:
[1] = test system: Human immunodeficiency virus 1; assay: Antiviral activity against ritonavir-resistant HIV1 in MT4 cells assessed as inhibition of p24 Gag protein expression by MTT assay; format: functional, organism-based; conditions: Human immunodeficiency virus 1, MT4
Method in brief: (§1)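 MT-4 cells (10^5/ml) infected with 100 TCID50s of wild-type or PI-resistant NL4-3 virus and incubated at 37°C with or without graded drug concentrations. On day 7, supernatant p24 Gag was measured by chemiluminescent enzyme immunoassay. […] Assays were run in duplicate or triplicate.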

[2] = test system: Human immunodeficiency virus 1; assay: Antiviral activity against idinavir-resistant HIV1 in MT4 cells assessed as inhibition of p24 Gag protein expression by MTT assay; format: functional, organism-based; conditions: Human immunodeficiency virus 1, MT4; method in brief: as §1
[3] = test system: Human immunodeficiency virus 1; assay: Antiviral activity against nelfinavir-resistant HIV1 in MT4 cells assessed as inhibition of p24 Gag protein expression by MTT assay; format: functional, organism-based; conditions: Human immunodeficiency virus 1, MT4; method in brief: as §1
[4] = test system: Human immunodeficiency virus 1; assay: Antiviral activity against atazanavir-resistant HIV1 in MT4 cells assessed as inhibition of p24 Gag protein expression by MTT assay; format: functional, organism-based; conditions: Human immunodeficiency virus 1, MT4; method in brief: as §1
[5] = test system: Human immunodeficiency virus 1; assay: Antiviral activity against lopinavir-resistant HIV1 in MT4 cells assessed as inhibition of p24 Gag protein expression by MTT assay; format: functional, organism-based; conditions: Human immunodeficiency virus 1, MT4; method in brief: as §1
[6] = test system: Human immunodeficiency virus 1; assay: Antiviral activity against amprenavir-resistant HIV1 in MT4 cells assessed as inhibition of p24 Gag protein expression by MTT assay; format: functional, organism-based; conditions: Human immunodeficiency virus 1, MT4; method in brief: as §1
[7] = test system: Human immunodeficiency virus 1; assay: Antiviral activity against HIV1 GRL98065p20 in MT4 cells assessed as inhibition of p24 Gag protein expression by MTT assay; format: functional, organism-based; conditions: Human immunodeficiency virus 1, MT4; method in brief: as §1
[8] = test system: Human immunodeficiency virus 1; assay: Antiviral activity against HIV1 GRL98065p30 in MT4 cells assessed as inhibition of p24 Gag protein expression by MTT assay; format: functional, organism-based; conditions: Human immunodeficiency virus 1, MT4; method in brief: as §1
[9] = test system: Human immunodeficiency virus 1; assay: Antiviral activity against HIV1 GRL98065p40 in MT4 cells assessed as inhibition of p24 Gag protein expression by MTT assay; format: functional, organism-based; conditions: Human immunodeficiency virus 1, MT4; method in brief: as §1
[10] = test system: Human immunodeficiency virus 1; assay: Antiviral activity against wild type HIV1 ERS104prc X4 in phytohemagglutininin-activated PBMCs assessed as inhibition of p24 Gag protein expression by MTT assay; format: functional, organism-based
Method in brief: (§2)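 PHA-activated PBMCs (10^6/ml) infected with 50 TCID50s of each isolate and cultured with or without drug in 10-fold serial dilutions. The read-out was supernatant p24 Gag by chemiluminescent enzyme immunoassay. Assays were run in duplicate or triplicate, with one donor per experiment and three donors in total.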

[11] = test system: Human immunodeficiency virus 1; assay: Antiviral activity against HIV1 MDR/TM X4 in phytohemagglutininin-activated PBMCs assessed as inhibition of p24 Gag protein expression by MTT assay; format: functional, organism-based
Method in brief: as §2, with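 “immunoassay. […]” for “immunoassay.”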

[12] = test system: Human immunodeficiency virus 1; assay: Antiviral activity against HIV1 MDR/MM R5 in phytohemagglutininin-activated PBMCs assessed as inhibition of p24 Gag protein expression by MTT assay; format: functional, organism-based
Method in brief: as §2, with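 “immunoassay. […]” for “immunoassay.”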

[13] = test system: Human immunodeficiency virus 1; assay: Antiviral activity against HIV1 MDR/JSL R5 in phytohemagglutininin-activated PBMCs assessed as inhibition of p24 Gag protein expression by MTT assay; format: functional, organism-based
Method in brief: as §2, with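 “immunoassay. […]” for “immunoassay.”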

[14] = test system: Human immunodeficiency virus 1; assay: Antiviral activity against HIV1 MDR/B X4 in phytohemagglutininin-activated PBMCs assessed as inhibition of p24 Gag protein expression by MTT assay; format: functional, organism-based
Method in brief: as §2, with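 “immunoassay. […]” for “immunoassay.”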

[15] = test system: Human immunodeficiency virus 1; assay: Antiviral activity against HIV1 MDR/C X4 in phytohemagglutininin-activated PBMCs assessed as inhibition of p24 Gag protein expression by MTT assay; format: functional, organism-based
Method in brief: as §2, with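 “immunoassay. […]” for “immunoassay.”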

[16] = test system: Human immunodeficiency virus 1; assay: Antiviral activity against HIV1 MDR/G X4 in phytohemagglutininin-activated PBMCs assessed as inhibition of p24 Gag protein expression by MTT assay; format: functional, organism-based; method in brief: as §2
[17] = test system: Human immunodeficiency virus 1; assay: Antiviral activity against HIV1 92UG029 X4 subtype A in phytohemagglutininin-activated PBMCs assessed as inhibition of p24 Gag protein expression by MTT assay; format: functional, organism-based
Method in brief: as §2, with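 “immunoassay. […]” for “immunoassay.”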

[18] = test system: Human immunodeficiency virus 1; assay: Antiviral activity against HIV1 92UG037 subtype A R5 in phytohemagglutininin-activated PBMCs assessed as inhibition of p24 Gag protein expression by MTT assay; format: functional, organism-based
Method in brief: as §2, with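 “immunoassay. […]” for “immunoassay.”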

[19] = test system: Human immunodeficiency virus 1; assay: Antiviral activity against HIV1 BaL R5 subtype B in phytohemagglutininin-activated PBMCs assessed as inhibition of p24 Gag protein expression by MTT assay; format: functional, organism-based; method in brief: as §2
[20] = test system: Human immunodeficiency virus 1; assay: Antiviral activity against HIV1 97ZA003 R5 subtype C in phytohemagglutininin-activated PBMCs assessed as inhibition of p24 Gag protein expression by MTT assay; format: functional, organism-based
Method in brief: as §2, with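 “immunoassay. […]” for “immunoassay.”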

[21] = test system: Human immunodeficiency virus 1; assay: Antiviral activity against HIV1 92TH019 R5 subtype E in phytohemagglutininin-activated PBMCs assessed as inhibition of p24 Gag protein expression by MTT assay; format: functional, organism-based
Method in brief: as §2, with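 “immunoassay. […]” for “immunoassay.”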

[22] = test system: Human immunodeficiency virus 1; assay: Antiviral activity against saquinavir-resistant HIV1 in MT4 cells assessed as inhibition of p24 Gag protein expression by MTT assay; format: functional, organism-based; conditions: Human immunodeficiency virus 1, MT4; method in brief: as §1
[23] = test system: Human immunodeficiency virus 1; assay: Antiviral activity against HIV1 LAI in MT2 cells assessed as inhibition of p24 Gag protein expression by MTT assay; format: functional, organism-based; conditions: Human immunodeficiency virus 1, LAI
Method in brief: (§3)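 MT-2 cells (2 × 10^4/ml) were infected with 100 TCID50s of the HIV-1LAI, HIV-2EHO or HIV-2ROD strain. They were cultured with serial drug concentrations at 37°C for 7 days. MTT was then added for 4 h at 37°C, formazan was dissolved in acidified isopropanol with 4% Triton X-100, and optical density was read. EC50 is the mean of three independent experiments, each run in duplicate.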

[24] = test system: Human immunodeficiency virus 2; assay: Antiviral activity against HIV2 EHO in MT2 cells assessed as inhibition of p24 Gag protein expression by MTT assay; format: functional, organism-based; conditions: Human immunodeficiency virus 2, EHO; method in brief: as §3
[25] = test system: Human immunodeficiency virus 2; assay: Antiviral activity against HIV2 ROD in MT2 cells assessed as inhibition of p24 Gag protein expression by MTT assay; format: functional, organism-based; conditions: Human immunodeficiency virus 2, ROD; method in brief: as §3
[26] = Cytotoxicity against human MT2 cells assessed as inhibition of p24 Gag protein expression by MTT assay; format: cell-based
[27] = test system: Human immunodeficiency virus 1; assay: Antiviral activity against HIV1 NL4-3 in MT4 cells by MTT assay; format: functional, organism-based; conditions: Human immunodeficiency virus 1, NL4-3, MT4

| SMILES | EC50 [1] | EC50 [2] | EC50 [3] | EC50 [4] | EC50 [5] | EC50 [6] | EC50 [7] | EC50 [8] | EC50 [9] | EC50 [10] | EC50 [11] | EC50 [12] | EC50 [13] | EC50 [14] | EC50 [15] | EC50 [22] | EC50 [23] | EC50 [24] | EC50 [25] | CC50 [26] | also measured |
| --- | --- | --- | --- | --- | --- | --- | --- | --- | --- | --- | --- | --- | --- | --- | --- | --- | --- | --- | --- | --- | --- |
| CC(C)(C)NC(=O)[C@@H]1C[C@@H]2CCCC[C@@H]2CN1C[C@@H](O)[C@H](Cc1ccccc1)NC(=O)[C@H](CC(N)=O)NC(=O)c1ccc2ccccc2n1 | 10 nM | 59 nM | 24 nM | 37 nM | 32 nM | 31 nM | 12 nM | 22 nM | 32 nM | 8 nM | 180 nM | 140 nM | 290 nM | 270 nM | 35 nM | > 1000 nM | 8 nM | 3 nM | 4.3 nM | 16400 nM | EC50 [16]: 33 nM; EC50 [17]: 4.8 nM; EC50 [18]: 3.2 nM; EC50 [19]: 8.3 nM; EC50 [20]: 6.7 nM; EC50 [21]: 3 nM; EC50 [27]: 7 nM |
| CC(C)CN(C[C@@H](O)[C@H](Cc1ccccc1)NC(=O)O[C@H]1CCOC1)S(=O)(=O)c1ccc(N)cc1 | 280 nM | 170 nM | 60 nM | 200 nM | 310 nM | > 1000 nM | 58 nM | 330 nM | > 1000 nM | 29 nM | 300 nM | 480 nM | 430 nM | 360 nM | – | 330 nM | 36 nM | 250 nM | 570 nM | > 100000 nM | EC50 [17]: 46 nM; EC50 [18]: 27 nM; EC50 [20]: 33 nM; EC50 [21]: 21 nM |
| CC(C)CN(C[C@@H](O)[C@H](Cc1ccccc1)NC(=O)O[C@H]1CO[C@H]2OCC[C@H]21)S(=O)(=O)c1ccc(N)cc1 | 18 nM | 15 nM | 3.3 nM | 3.4 nM | – | 330 nM | 21 nM | 36 nM | 210 nM | 3.8 nM | 4.3 nM | 16 nM | 27 nM | 40 nM | 9 nM | 5.8 nM | 3.9 nM | 8 nM | 6.8 nM | 83100 nM | EC50 [16]: 7 nM |
| CC(C)CN(C[C@@H](O)[C@H](Cc1ccccc1)NC(=O)O[C@H]1CO[C@H]2OCC[C@H]21)S(=O)(=O)c1ccc2c(c1)OCO2 | 2.5 nM | 3.7 nM | 2.4 nM | 1.5 nM | 7.5 nM | 32 nM | 3.8 nM | 8 nM | 180 nM | 0.5 nM | 3.2 nM | 3.8 nM | 6 nM | 3.9 nM | 2.7 nM | 6 nM | 0.5 nM | 3.2 nM | 4.5 nM | 35700 nM | EC50 [16]: 3.4 nM; EC50 [17]: 0.5 nM; EC50 [18]: 0.4 nM; EC50 [19]: 0.2 nM; EC50 [20]: 0.5 nM; EC50 [21]: 0.3 nM; EC50 [27]: 0.3 nM |
